The record followed here is ChEMBL document CHEMBL1129483, “Antitumor 2-(aminocarbonyl)-1,2-bis(methylsulfonyl)-1-(2-chloroethyl)- hydrazines” (1996).

In general, T/C refers to the result in the treated group divided by that in the control group, in per cent.

The structures appear in SMILES notation. “And” between values parts separate entries of the source, which are not always exact repeats. Identical values can stand only once.

Common to all, as to assay type: functional
Assay [1] relates to Mus musculus. Nature of the assay: Average percent change in body weight from onset to termination of therapy at dose 10(mg/kg). The essentials: (§1)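 CD2F1 mice implanted ip with 10^5 L1210 leukemia cells (kept by serial passage in culture and periodic ip passage in donor mice). Drug given ip in 100% DMSO, at most 0.025 mL, once daily for 6 consecutive days starting 24 h after implantation. Groups of 5–10 mice; vehicle-treated tumor-bearing controls. Body weight change is the average percent from onset to termination of therapy, used as a toxicity index.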

Assay [2] deals with Mus musculus. Kind of assay: Average percent change in body weight from onset to termination of therapy at dose 15(mg/kg). The essentials: as §1
Assay [3] has as its system Mus musculus. Kind of assay: Average percent change in body weight from onset to termination of therapy at dose 5(mg/kg). Summed up:
as §1

Assay [4] relates to Mus musculus. Kind of assay: Average survival time of treated /control mice*100 was determined at a daily dose of 10 mg/kg. The essentials: (§2)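 L1210 leukemia cells kept by serial passage in culture. 10^5 cells given ip to CD2F1 mice. Drug in 100% DMSO given ip once daily for 6 days starting 24 h after implant. 5–10 mice per group, with vehicle-treated controls. %T/C is average survival time of treated mice over controls ×100. 60-day survivors (cures) are excluded from the calculation.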

In assay [5] the test system is Mus musculus. Nature of the assay: Average survival time of treated /control mice*100 was determined at a daily dose of 15 mg/kg. The essentials:
as §2

Assay [6] deals with Mus musculus. Nature of the assay: Average survival time of treated /control mice*100 was determined at a daily dose of 5 mg/kg. The essentials:
as §2

In assay [7] the test system is Mus musculus. Nature of the assay: %60 day survivors were determined for the compound as the mouse […] at dose 15 mg/kg. Summed up: (§3)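 L1210 leukemia cells kept by serial passage in culture. 10^5 cells given ip to CD2F1 mice. Drug in 100% DMSO, at most 0.025 mL, given ip once daily for 6 consecutive days starting 24 h after implant. 5–10 mice per group, with vehicle-treated tumor-bearing controls. Value is the percentage of mice alive and symptom-free 60 days after tumor implant.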

Assay [8] relates to Mus musculus. Nature of the assay: Average percent change in body weight from onset to termination of therapy at dose 75(mg/kg). The essentials: as §1
The subject of assay [9] is Mus musculus. Nature of the assay: Average percent change in body weight from onset to termination of therapy at dose 100(mg/kg). The essentials: as §1
Assay [10] relates to Mus musculus. Kind of assay: Average percent change in body weight from onset to termination of therapy at dose 20(mg/kg). The essentials: as §1
In assay [11] the test system is Mus musculus. Kind of assay: Average percent change in body weight from onset to termination of therapy at dose 25(mg/kg). The essentials: as §1
For assay [12], the system named is Mus musculus. Nature of the assay: Average percent change in body weight from onset to termination of therapy at dose 50(mg/kg). The essentials: as §1
For assay [13], the system named is Mus musculus. Kind of assay: Average survival time of treated /control mice*100 was determined at a daily dose of 20 mg/kg. Summed up:
as §2

The subject of assay [14] is Mus musculus. Nature of the assay: Average survival time of treated /control mice*100 was determined at a daily dose of 25 mg/kg. Summed up: as §2
The subject of assay [15] is Mus musculus. Kind of assay: %60 day survivors were determined for the compound as the mouse […] at dose 10 mg/kg. The essentials:
as §3

Assay [16] concerns Mus musculus. Nature of the assay: %60 day survivors were determined for the compound as the mouse […] at dose 25 mg/kg. The essentials:
as §3

For assay [17], the system named is Mus musculus. Kind of assay: %60 day survivors were determined for the compound as the mouse […] at dose 50 mg/kg. The essentials: as §3
Assay [18] has as its system Mus musculus. Kind of assay: %60 day survivors were determined for the compound as the mouse […] at dose 75 mg/kg. Summed up: as §3
Assay [19] concerns Mus musculus. Kind of assay: Average percent change in body weight from onset to termination of therapy at dose 150(mg/kg). The essentials: as §1
Assay [20] relates to Mus musculus. Kind of assay: Average survival time of treated /control mice*100 was determined at a daily dose of 150 mg/kg. Summed up: as §2
For assay [21], the system named is Mus musculus. Nature of the assay: Average survival time of treated /control mice*100 was determined at a daily dose of 50 mg/kg. Summed up:
as §2

Assay [22] deals with Mus musculus. Kind of assay: %60 day survivors were determined for the compound as the mouse […] at dose 100 mg/kg. The essentials: as §3
The test system of assay [23] is Mus musculus. Nature of the assay: %60 day survivors were determined for the compound as the mouse […] at dose 150 mg/kg. The essentials: as §3
For assay [24], the system named is Mus musculus. Kind of assay: %60 day survivors were determined for the compound as the mouse […] at dose 5 mg/kg. The essentials:
as §3

In assay [25] the test system is Mus musculus. Kind of assay: %60 day survivors were determined for the compound as the mouse […] at dose 20 mg/kg. Summed up:
as §3

Assay [26] relates to Mus musculus. Nature of the assay: Average survival time of treated /control mice*100 was determined at a daily dose of 100 mg/kg. Summed up:
as §2

Assay [27] concerns Mus musculus. Nature of the assay: Average survival time of treated /control mice*100 was determined at a daily dose of 75 mg/kg. Summed up: as §2

Regarding `CS(=O)(=O)N(CCCl)N(C(=O)NCCCCl)S(C)(=O)=O`, the Change with Mus musculus [1] is -5.6%; with Mus musculus [2], -8.8%; in the assay on Mus musculus [3], -2.8%. The T/C with Mus musculus [4] was determined as 187%; in the assay with Mus musculus [5], 192%; in the assay on Mus musculus [6] it was 111%. The Survivors with Mus musculus [7] turned out to be 20%.

Take `CCOC(=O)C(C)NC(=O)N(N(CCCl)S(C)(=O)=O)S(C)(=O)=O` (centres undefined): the Change in the assay with Mus musculus [8] was -2.5%; in the assay on Mus musculus [1] it was -1.4%; in the assay on Mus musculus [9], -2.5%; in the assay on Mus musculus [2], -0.5%; in the assay with Mus musculus [10], -1.5%; with Mus musculus [11], -2.5%. Also, the Change was -2% in the assay on Mus musculus [3] and -3.3% with Mus musculus [12]. Further, the T/C came to 178% with Mus musculus [4]; 185% in the assay on Mus musculus [5]; 227% with Mus musculus [13]; 239% with Mus musculus [14]; 170% in the assay on Mus musculus [6]. Besides, the Survivors came to 20% with Mus musculus [15], 60% in the assay on Mus musculus [16], 100% in the assay on Mus musculus [17] and 80% with Mus musculus [18].

`CCOC(=O)C(Cc1ccccc1)NC(=O)N(N(CCCl)S(C)(=O)=O)S(C)(=O)=O` (centres undefined): the Change is -0.5% with Mus musculus [1]; -2% in the assay on Mus musculus [9]; -1.9% with Mus musculus [2]; -5% in the assay with Mus musculus [19]; -1.9% with Mus musculus [10]; -0.9% with Mus musculus [11]. For the same compound, the Change in the assay on Mus musculus [3] is -2.5%; with Mus musculus [12] it was -2%. For the same compound, the T/C is recorded as 165% in the assay with Mus musculus [4]; 169% with Mus musculus [20]; 160% in the assay on Mus musculus [5]; 174% in the assay with Mus musculus [13]; 177% with Mus musculus [14]; 225% in the assay with Mus musculus [21]. The compound also gave a T/C in the assay with Mus musculus [6] of 147%. The figures for the Survivors in the assay with Mus musculus [22], in the assay on Mus musculus [23] and in the assay with Mus musculus [17] were 100%, 20% and 60%, respectively.

Take `C=CCNC(=O)N(N(CCCl)S(C)(=O)=O)S(C)(=O)=O`: the Change was -2.1% with Mus musculus [1], -2.9% with Mus musculus [2] and -1.6% with Mus musculus [3]. Further, the figures for the T/C in the assay with Mus musculus [4] and in the assay with Mus musculus [6] were 394% and 184%, respectively. The Survivors in the assay on Mus musculus [15] turned out to be 40%; in the assay with Mus musculus [7], 100%; with Mus musculus [24], 20%.

On to `CS(=O)(=O)N(CCCl)N(C(=O)NCCCl)S(C)(=O)=O`, for which the Change with Mus musculus [1] was -4.7%; in the assay on Mus musculus [2] it was -4%; in the assay on Mus musculus [10], -10.4%. The T/C stood at 216% with Mus musculus [5] and 239% in the assay on Mus musculus [13]. Further, the values for the Survivors in the assay with Mus musculus [15], with Mus musculus [7] and with Mus musculus [25] were 100%, 80% and 80%, respectively.

Regarding `CCOC(=O)CNC(=O)N(N(CCCl)S(C)(=O)=O)S(C)(=O)=O`, the Change is -1.5% in the assay with Mus musculus [8]; -1.4% in the assay with Mus musculus [1]; -4% in the assay on Mus musculus [9]; -0.5% with Mus musculus [2]; -3.7% in the assay on Mus musculus [10]; -0.5% in the assay with Mus musculus [11]. Moreover, the Change in the assay with Mus musculus [3] was -1.5%; with Mus musculus [12], -2.5%. The T/C is 115% with Mus musculus [26]; 202% with Mus musculus [4]; 202% with Mus musculus [5]; 191% and 138% in the assay with Mus musculus [13] (20 mg/kg); 151% in the assay with Mus musculus [6]; 119% in the assay with Mus musculus [27]. In addition, the Survivors in the assay on Mus musculus [15] worked out at 20%; with Mus musculus [25], 20%; with Mus musculus [16] it was 100%; in the assay on Mus musculus [17] it was 80%; in the assay with Mus musculus [18], 60%.

Take `CNC(=O)N(N(CCCl)S(C)(=O)=O)S(C)(=O)=O` [LAROMUSTINE]: the figures for the Change in the assay on Mus musculus [1], in the assay with Mus musculus [2] and with Mus musculus [3] were -5.6%, -2.1% and 9.9%, respectively. The same compound showed a T/C with Mus musculus [6] of 234%. Further, the Survivors is given as 100% in the assay with Mus musculus [15], 100% in the assay with Mus musculus [7] and 40% with Mus musculus [24].
